ChEMBL document CHEMBL2163331, “Multidrug resistance reversal and apoptosis induction in human colon cancer cells by some flavonoids present in citrus plants” (J Nat Prod, 2012)
Calls of active or inactive are those of the source. The calls are words filed in the database; no cut-off is given here.

Columns and labels:
[1] = Induction of apoptosis in human […] cells assessed as necrotic cells at 100 uM after 48 hrs by annexin-V and propidium iodide staining based flow cytometry (reference value: 9.57 +/- 2.83%); assay type: functional
[2] = system: LoVo; assay: Induction of apoptosis in human drug-sensitive LoVo cells assessed as apoptotic cells at 100 uM after 48 hrs by annexin-V and propidium iodide staining based flow cytometry (reference value: 6.68 +/- 1.77%); assay type: functional
[3] = system: LoVo; assay: Induction of apoptosis in human drug-sensitive LoVo cells assessed as necrotic cells at 100 uM after 48 hrs by annexin-V and propidium iodide staining based flow cytometry (reference value: 10.44 +/- 3.23%); assay type: functional
[4] = system: LoVo; assay: Cytotoxicity against human drug-sensitive LoVo cells after 72 hrs by SRB assay; assay type: functional, cell-based
Procedure, shortened: (§1)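 Cells seeded at 30 000/well, attached 60 min at 37 °C, then compound added in an equal volume of medium and incubated 72 h. Read by sulforhodamine B at A492. Survival = A492 treated / A492 medium-only control × 100%. DMSO was at most 0.3% in samples. Triplicate experiments, means ± SD, Student's t test.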

[5] = Induction of apoptosis in human […] cells assessed as apoptotic cells at 100 uM after 48 hrs by annexin-V and propidium iodide staining based flow cytometry (reference value: 6.16 +/- 1.67%); assay type: functional
[6] = system: LoVo/DX; assay: Cytotoxicity against human drug-resistant LoVo/DX cells after 72 hrs by SRB assay; assay type: functional, cell-based; procedure, shortened: as §1
[7] = molecular target: T1, ATP-dependent translocase ABCB1 (Homo sapiens, UniProt P08183); assay: Inhibition of p-glycoprotein in human LoVo/DX cells assessed accumulation of rhodamine 123 at 5 to 100 uM after 60 mins by fluorescence assay; conditions: 1 h
T1 sequence (P08183 whole entry): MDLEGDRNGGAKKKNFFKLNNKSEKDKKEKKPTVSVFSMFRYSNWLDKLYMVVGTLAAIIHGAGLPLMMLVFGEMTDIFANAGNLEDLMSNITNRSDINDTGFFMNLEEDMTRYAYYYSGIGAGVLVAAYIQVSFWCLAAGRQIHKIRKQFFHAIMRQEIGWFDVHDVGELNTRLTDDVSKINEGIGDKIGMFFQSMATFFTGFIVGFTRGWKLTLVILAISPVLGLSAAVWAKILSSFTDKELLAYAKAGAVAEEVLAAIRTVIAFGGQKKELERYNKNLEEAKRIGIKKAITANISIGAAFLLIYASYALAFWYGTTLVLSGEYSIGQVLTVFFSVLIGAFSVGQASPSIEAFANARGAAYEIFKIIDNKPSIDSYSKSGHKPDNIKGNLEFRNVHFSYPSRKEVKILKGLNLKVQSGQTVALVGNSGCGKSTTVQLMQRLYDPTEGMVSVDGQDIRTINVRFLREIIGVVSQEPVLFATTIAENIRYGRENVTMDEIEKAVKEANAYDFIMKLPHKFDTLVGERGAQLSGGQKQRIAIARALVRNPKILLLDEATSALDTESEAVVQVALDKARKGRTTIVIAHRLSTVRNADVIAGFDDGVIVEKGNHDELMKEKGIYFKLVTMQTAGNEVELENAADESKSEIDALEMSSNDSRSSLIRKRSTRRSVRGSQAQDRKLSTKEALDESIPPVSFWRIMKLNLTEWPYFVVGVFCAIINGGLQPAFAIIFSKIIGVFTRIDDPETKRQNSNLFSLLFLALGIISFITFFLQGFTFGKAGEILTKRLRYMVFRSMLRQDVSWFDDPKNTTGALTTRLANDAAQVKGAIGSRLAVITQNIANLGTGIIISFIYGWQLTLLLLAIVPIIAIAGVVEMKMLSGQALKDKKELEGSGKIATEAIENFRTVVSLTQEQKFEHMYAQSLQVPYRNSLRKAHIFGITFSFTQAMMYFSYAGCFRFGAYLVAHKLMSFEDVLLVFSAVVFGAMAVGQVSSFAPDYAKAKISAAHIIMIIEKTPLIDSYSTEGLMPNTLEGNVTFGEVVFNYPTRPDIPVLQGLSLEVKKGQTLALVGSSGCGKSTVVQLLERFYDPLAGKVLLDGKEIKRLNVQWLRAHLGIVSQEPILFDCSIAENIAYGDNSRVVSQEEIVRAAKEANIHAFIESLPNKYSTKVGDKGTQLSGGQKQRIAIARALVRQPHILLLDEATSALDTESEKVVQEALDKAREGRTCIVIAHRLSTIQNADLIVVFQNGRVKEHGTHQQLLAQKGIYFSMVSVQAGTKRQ

[8] = Induction of apoptosis in human […] cells assessed as activation of caspase-3 at 15 uM after 48 hrs relative to control; assay type: functional
Procedure, shortened: (§2)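 LoVo (sensitive) or LoVo/Dx (doxorubicin-selected; kept in 100 ng/mL doxorubicin) cells, 800 000/well, attached 24 h, then exposed to compound in fresh medium for 48 h. Cells scraped and pelleted. Caspase-3 activity read colorimetrically at A405 as pNA released from DEVD-pNA (commercial kit). Reported as ratio of treated to medium-only control. Triplicate, means ± SD, Student's t test.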

[9] = Induction of apoptosis in human […] cells assessed as apoptotic cells at 15 uM after 48 hrs by annexin-V and propidium iodide staining based flow cytometry (reference value: 6.16 +/- 1.67%); assay type: functional
[10] = Induction of apoptosis in human […] cells assessed as necrotic cells at 15 uM after 48 hrs by annexin-V and propidium iodide staining based flow cytometry (reference value: 9.57 +/- 2.83%); assay type: functional
[11] = system: LoVo; assay: Induction of apoptosis in human drug-sensitive LoVo cells assessed as apoptotic cells at 15 uM after 48 hrs by annexin-V and propidium iodide staining based flow cytometry (reference value: 6.68 +/- 1.77%); assay type: functional
[12] = system: LoVo; assay: Induction of apoptosis in human drug-sensitive LoVo cells assessed as activation of caspase-3 at 15 uM after 48 hrs relative to control; assay type: functional; procedure, shortened: as §2
[13] = system: LoVo; assay: Induction of apoptosis in human drug-sensitive LoVo cells assessed as necrotic cells at 15 uM after 48 hrs by annexin-V and propidium iodide staining based flow cytometry (reference value: 10.44 +/- 3.23%); assay type: functional
[14] = system: LoVo; assay: Induction of apoptosis in human drug-sensitive LoVo cells assessed as activation of caspase-3 at 75 uM after 48 hrs relative to control; assay type: functional
Procedure, shortened: (§3)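 Cells seeded at 800 000/well and allowed to attach 24 h. Compound added in fresh medium, then 48 h incubation. Cells scraped and centrifuged, and caspase-3 activity measured colorimetrically by pNA release from DEVD-pNA (A405) with a kit. Result expressed as a ratio to a medium-only control. Triplicate, means ± SD.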

[15] = system: LoVo; assay: Induction of apoptosis in human drug-sensitive LoVo cells assessed as necrotic cells at 25 uM after 48 hrs by annexin-V and propidium iodide staining based flow cytometry (reference value: 10.44 +/- 3.23%); assay type: functional
[16] = system: LoVo; assay: Induction of apoptosis in human drug-sensitive LoVo cells assessed as apoptotic cells at 25 uM after 48 hrs by annexin-V and propidium iodide staining based flow cytometry (reference value: 6.68 +/- 1.77%); assay type: functional
[17] = molecular target: T1, ATP-dependent translocase ABCB1; assay: Inhibition of p-glycoprotein in human LoVo/DX cells assessed nuclear accumulation of doxorubicin at 100 uM after 60 mins by fluorescence assay; assay type: cell-based; conditions: 1 h
Procedure, shortened: (§4)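 Cells seeded at 15 000/well and cultured 48 h. Fresh F12 medium with 50 μM doxorubicin (plus 100 μM modulator) added for 60 min at 37 °C. Cells washed, then imaged by fluorescence microscopy (40× objective, excitation 528−553 nm, emission 578−633 nm) under identical illumination.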

[18] = system: LoVo; assay: Inhibition of doxorubicin intracellular accumulation in human LoVo cells at 100 uM after 60 mins by fluorescence assay; assay type: functional, cell-based; procedure, shortened: as §4
[19] = Induction of apoptosis in human […] cells assessed as activation of caspase-3 at 75 uM after 48 hrs relative to control; assay type: functional; procedure, shortened: as §3
[20] = system: LoVo; assay: Induction of apoptosis in human drug-sensitive LoVo cells assessed as activation of caspase-3 at 25 uM after 48 hrs relative to control; assay type: functional; procedure, shortened: as §3
[21] = Induction of apoptosis in human […] cells assessed as activation of caspase-3 at 25 uM after 48 hrs relative to control; assay type: functional; procedure, shortened: as §3
[22] = molecular target: T1, ATP-dependent translocase ABCB1; assay: Inhibition of p-glycoprotein in human LoVo/DX cells assessed as potentiation of doxorubicin-induced cytotoxicity at 5 uM after 72 hrs by SRB assay; assay type: cell-based
Procedure, shortened: (§5)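 Doxorubicin cytotoxicity measured with and without 5 μM modulator by SRB over 72 h. Cells seeded at 30 000/well and attached 60 min at 37 °C before treatment. Survival taken as A492 treated / A492 control × 100%. Three experiments, means ± SD, Student's t test (p < 0.05).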

[23] = Induction of apoptosis in human […] cells assessed as necrotic cells at 25 uM after 48 hrs by annexin-V and propidium iodide staining based flow cytometry (reference value: 9.57 +/- 2.83%); assay type: functional
[24] = system: LoVo; assay: Induction of apoptosis in human drug-sensitive LoVo cells assessed as necrotic cells at 75 uM after 48 hrs by annexin-V and propidium iodide staining based flow cytometry (reference value: 10.44 +/- 3.23%); assay type: functional
[25] = system: LoVo; assay: Induction of apoptosis in human drug-sensitive LoVo cells assessed as activation of caspase-3 at 100 uM after 48 hrs relative to control; assay type: functional; procedure, shortened: as §3
[26] = system: LoVo; assay: Potentiation of doxorubicin-induced cytotoxicity in human LoVo cells at 5 uM after 72 hrs by SRB assay; assay type: functional, cell-based; procedure, shortened: as §5
[27] = molecular target: T1, ATP-dependent translocase ABCB1; assay: Inhibition of p-glycoprotein in human LoVo/DX cells assessed accumulation of rhodamine 123 at 75 to 100 uM after 60 mins by fluorescence assay; assay type: cell-based; conditions: 1 h
Procedure, shortened: (§6)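 Cells at 300 000/mL in serum- and phenol red-free medium, preincubated 15 min at room temperature with modulator (5−100 μM). Rhodamine 123 then added (final 2 μM) for 60 min at 37 °C. Washed cells read by flow cytometry (488 nm excitation, 530/30 nm), 5000 events. FIR = (LoVo/Dx treated/control)/(LoVo treated/control). Triplicate.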

[28] = system: LoVo; assay: Inhibition of rhodamine 123 accumulation in human LoVo cells at 75 to 100 uM after 60 mins by fluorescence assay; assay type: functional, cell-based; procedure, shortened: as §6
[29] = Induction of apoptosis in human […] cells assessed as apoptotic cells at 25 uM after 48 hrs by annexin-V and propidium iodide staining based flow cytometry (reference value: 6.16 +/- 1.67%); assay type: functional
[30] = Induction of apoptosis in human […] cells assessed as necrotic cells at 75 uM after 48 hrs by annexin-V and propidium iodide staining based flow cytometry (reference value: 9.57 +/- 2.83%); assay type: functional
[31] = Induction of apoptosis in human […] cells assessed as activation of caspase-3 at 100 uM after 48 hrs relative to control; assay type: functional; procedure, shortened: as §3
[32] = Induction of apoptosis in human […] cells assessed as apoptotic cells at 75 uM after 48 hrs by annexin-V and propidium iodide staining based flow cytometry (reference value: 6.16 +/- 1.67%); assay type: functional
[33] = system: LoVo; assay: Induction of apoptosis in human drug-sensitive LoVo cells assessed as apoptotic cells at 75 uM after 48 hrs by annexin-V and propidium iodide staining based flow cytometry (reference value: 6.68 +/- 1.77%); assay type: functional

SMILES	Activity [1]	Activity [2]	Activity [3]	Activity [4]	Activity [5]	Activity [6]	inhibition (INH) [7]	other results
COc1ccc([C@@H]2CC(=O)c3c(O)cc(OC)cc3O2)cc1	17.74%	14.1%	17.82%	Active	9.67%	Active	Not Active	–
CC[C@@]1(O)C(=O)OCc2c1cc1n(c2=O)Cc2cc3ccccc3nc2-1 [CAMPTOTHECIN]	–	–	–	–	–	–	–	Ratio [8]: 3.83; Activity [9]: 17.56%; Activity [10]: 17.96%; Activity [11]: 17.61%; Ratio [12]: 3.4; Activity [13]: 23.81%
O=C1c2c(O)cc(O)cc2O[C@H](c2ccc(O)cc2)[C@H]1O [DIHYDROKAEMPFEROL]	6.83%	10.96%	10.02%	Active	9.38%	Active	Not Active	–
O=C1C[C@@H](c2ccc(O)cc2)Oc2cc(O)cc(O)c21 [NARINGENIN]	5.65%	15.44%	8.16%	Active	6.98%	Active	Not Active	–
COc1cc(O)c2c(c1)O[C@H](c1ccc(O)cc1)CC2=O [SAKURANETIN]	18.89%	18.16%	25.28%	Active	4.87%	Active	Not Active	–
COc1ccc(-c2cc(=O)c3c(OC)c(OC)c(OC)c(OC)c3o2)cc1 [TANGERETIN]	21.75%	15.19%	23.75%	Active	23.05%	Active	–	Ratio [14]: 2.06; Activity [15]: 25.82%; Activity [16]: 11.57%; inhibition (INH) [17]: Active; inhibition [18]: inactive; Ratio [19]: 2.37; Ratio [20]: 1.04; Ratio [21]: 2.08; Activity [22]: Active; Activity [23]: 17.55%; Activity [24]: 29.61%; Ratio [25]: 2.17; Activity [26]: inactive; inhibition (INH) [27]: Active; inhibition [28]: inactive; Activity [29]: 13.87%; Activity [30]: 17.45%; Ratio [31]: 2.71; Activity [32]: 13.35%; Activity [33]: 12.83%
